Screening data deposited in PubChem BioAssay by Johns Hopkins Ion Channel Center.
A selection: hits, their analogues and other compounds. The true share with any hit is near 3%.
TRPC4 potent = allosterically enhances the mouse TRPC4 cation channel | Q9QUQ5 | HEK293 TRPC4beta/mu-opioid, DAMGO EC20, Fluo-4 Ca2+ flux; stronger effect = higher value | B-score at 10 µM | actives 0.42% (n = 310,000) | AID 2227;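 active means B-score of calcium response area above 5 SD of library B-scores, with initial fluorescence ratio within 5 SD of library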;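 further: B-score of integrated fluorescence ratio over time as area under calcium response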
TRPC6 inhibitor = blocks the mouse TRPC6 cation channel; Q61143; HEK293-TRPC6, membrane potential dye, ACh-evoked depolarization; stronger effect = lower value; B-score at 10 µM; actives 1.1% (n = 310,000);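 active means B-score under library mean minus 3 SD, initial fluorescence not abnormally high, positive integrated signal ratio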;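 further: B-score derived from integrated fluorescence ratio over the kinetic read; more negative B-score means stronger inhibition of depolarization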
TRPC6 act = activates the mouse TRPC6 cation channel. B-score at 10 µM. AID 2550. Q61143. actives 0.13% (n = 310,000). HEK293-TRPC6 membrane potential dye fluorescence; stronger effect = higher value;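 active means B-score of the integrated fluorescence ratio above library mean plus 3 SD, and starting fluorescence ratio within library mean plus 5 SD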;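 further: higher score means more depolarization so channel activation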
Kir21 block = blocks the mouse Kir2.1 inward-rectifier potassium channel; P35561; HEK293-Kir2.1, FluxOR thallium flux fluorescence; stronger effect = lower value; B-score at 10 µM; actives 0.85% (n = 310,000); AID 1672;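 active means fluorescence ratio B-score at or below minus 3 SD of library scores, with starting-brightness B-score within 2 SD, cut at about -4.2 in these data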;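 further: channel flux triggered by added potassium and thallium sulfate stimulus; B-score of peak minus minimum fluorescence over baseline after thallium stimulus; more negative B-score means stronger Kir2.1 block with less thallium influx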
TRPC4 inh = inhibitors of mouse TRPC4 channel | HEK293 TRPC4beta/mu-opioid, DAMGO-evoked Fluo4 calcium flux; stronger effect = lower value | B-score at 10 µM | actives 0.39% (n = 300,000);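 active means B-score over 3 SD under the library average, no early fluorescence shift, positive overall ratio signal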
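Assay system: HEK293 cells with stable TRPC4beta plus mu-opioid receptor expression. Dosing: single dose. Measured by: Fluo4 Ca2+ flux fluorescence. Also added: DAMGO in two steps, submaximal then maximal. Read-out: B score from integrated Fluo4 fluorescence ratio.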
TRPC4 act = opens the mouse TRPC4 cation channel; actives 0.49% (n = 310,000); AID 2237; HEK293 TRPC4beta/mu-opioid, Fluo4 calcium fluorescence; stronger effect = higher value; B-score at 10 µM;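 active means B-score above 5 SD of library B-scores, and initial fluorescence ratio not above library mean plus 5 SD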;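 further: positive B-score marks a calcium rise read as TRPC4 activation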
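Assay system: HEK293 stable line with TRPC4beta plus mu-opioid receptor. Times: dye 45 min RT, read 110 s. Measured by: kinetic Fluo4 calcium fluorescence. Measure: B score of integrated ratio. Controls: assay buffer as low control, maximal DAMGO as high control.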
* marks the source's active call; other numbers are inactive results; i = inactive; ! = not active in a repeat.

SMILES	TRPC4 potent	TRPC6 inhibitor	TRPC6 act	Kir21 block	TRPC4 inh	TRPC4 act
COC(=O)C1=CO[C@@H](C)[C@H]2CN3CC[C@]4(C(=O)Nc5ccccc54)[C@@H]3C[C@H]12	i	i	i	0.54	i	i
COc1ccc(OC)c(N2Cc3ccccc3C2=N)c1	i	i	i	0.07	-7*	i
Cc1ccc(-c2cc(-c3ccc(C)cc3)[n+](-c3ccc(C(=O)O)cc3)c(-c3ccc(C)cc3)c2)cc1	i	i	i	2.1	i	i
Cc1ccc(NC(=S)NCCc2cnc[nH]2)cc1C	i	i	i	-2.2	i	225*
C#CCN1C(=O)C2(C(C#N)=C(N)OC(C)=C2C(=O)OCc2ccccc2)c2ccccc21 (stereo unspecified)	29*	i	i	-1.6	i	i
CSc1ccc(CN2CCN(C(=O)COc3cccc(C)c3)CC2)cc1	i	i	i	-0.19	i	i
COc1ccc(CC2(CCc3ccncc3)C(=O)NC(=O)NC2=O)cc1OC	i	i	i	-0.41	i	i
COc1ccc(C(=O)O/N=C(/C(N)=O)P(=O)(OC(C)C)OC(C)C)cc1	i	i	i	-4.6*	i	i
CCC1(C(=O)c2ccccc2)C2c3ccccc3OC(=O)C21C(C)=O (stereo unspecified)	i	i	i	-0.06	i	i
CCc1ccc(CN2CCN(Cc3cc(Br)ccc3O)CC2)cc1	i	i	i	0.01	i	i
Cc1c(N)c(C)c([N+](=O)[O-])c(C)c1[N+](=O)[O-]	i	i	i	-0.61	-6*	i
CCc1nc(N2CCNCC2)c(C#N)c2c1CSC(C)(C)C2	i	i	i	-0.7	i	i
O=C(COc1ccc(Cl)cc1)N(c1ccc(Cl)cc1)C1CN2CCC1CC2 (stereo unspecified)	i	i	i	-0.59	i	i
O=C(COc1ccc(Cl)cc1Cl)N1CCN(C/C=C/c2ccccc2)CC1	13*	i	i	-0.4	i	i
Oc1ccc2c3c1O[C@H]1c4oc5ccccc5c4C[C@@]4(O)[C@@H](C2)N(CC2CC2)CC[C@]314	i	i	i	-1.4	-6*	i
CCNc1cc(N2CCN(C)CC2)ccc1[N+](=O)[O-]	i	i	i	-0.92	i	i
CCCC[N+]12CCC(CC1)C(=C(c1ccccc1)c1ccccc1)C2	i	i	i	-0.59	i	i
CC(=O)OC1(c2ccccc2)CCN(C2CCCCC2)CC1C (stereo unspecified)	i	i	i	0.71	-6*	i
FC(F)(F)c1ccc(CN2CCNCC2)cc1	17*	i	i	1.8	i	i
CCC(CO)NC(=O)C1C=C2c3cccc4[nH]cc(c34)CC2N(C)C1 (stereo unspecified)	i	i	i	0.06	i	73*
Cn1c(O)c(/C=C2\N=c3ccccc3=C2CCNC(=S)NC2CC2)c(=O)n(C)c1=O	i	i	i	1.2	i	i
CCCCN1C(=O)NC(=O)C2(Cc3c(nc4c(C)cccn4c3=O)N3CCc4ccccc4C32)C1=O (stereo unspecified)	19*	i	i	-0.65	i	i
CN1CCN(c2ccc(S(=O)(=O)C(F)(F)F)cc2[N+](=O)[O-])CC1	i	i	i	0.56	i	i
Fc1cccc(C2NCCc3[nH]cnc32)c1 (stereo unspecified)	i	i	i	1.1	i	162*
COc1ccc(Cc2nccc3cc(OC)c(OC)cc23)cc1OC	i	i	i	-8.3*	i	i
Cc1ccccc1-n1c(C)cc(/C=C2/C(=O)NC(=O)N(Cc3ccco3)C2=O)c1C	i	i	i	-1.6	-6*	i
C#C[C@@]1(O)CCC2C3CCC4=C/C(=N/OCC(=O)NC(C(=O)NC(CC(C)C)C(=O)O)C(C)C)CC[C@]4(C)C3CC[C@@]21C (stereo partly specified)	i	i	i	-0.41	i	i
Cc1cc(NC(=O)CCl)no1	i	i	i	-1.2	i	i
